Source: PubChem BioAssay (Broad Institute)
This excerpt belongs to a sample that is enriched for hits.
INS-1E ATP HTS = preserves ATP levels in cytokine-treated INS-1E cells. 20,000 compounds, 0.1% hits. protection from cytokine-induced ATP loss, % at 10 µM. INS-1E cytokine-induced death, ATP luminescence, 48 h; normalised: neutral wells 0, positive control 100;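 active = mean replicate protection from cytokine-induced ATP loss at least 50% and at least 75% of replicates each reaching 50%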
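Assay system: INS-1E rat cells / Quantity: 8000 cells per well / Medium: RPMI without phenol red, 5% FBS / Probe or stimulus: three-cytokine cocktail (IFN-γ, TNF-α, IL-1β) / Dosing: one compound concentration, pin transfer / Timing: 48 h co-treatment, 10 min post-lysis read / Technique: CellTiter-Glo luminescence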
A1 apoptosis 2 = compounds inhibiting A1, read as caspase activation; MEF A1-2A-BIM cells, caspase-Glo luminescence, 3 h; percent of clofoctol response, DMSO zero; 24,000 tested, under 10 active; caspase activation, % (test concentration not listed); AID 2465; in the data active = caspase activation above about 5.9%
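System: mouse embryonic fibroblasts co-expressing A1 and BIM (A1-2A-BIM), primed for A1 dependence; amount: 2500 cells/well; doses: 50 nL pinned compound; schedule: cells settled overnight, compound exposure 3 h at 37 °C, 5% CO2; detection: Caspase-Glo 3/7 luminescence, 1 h at room temperature; read-out: Caspase-3/7 activation, seen as rise in luminescence signal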
T cruzi HTS = inhibitors of intracellular Trypanosoma cruzi. AID 651903. activity score (inhibition), % at 5.01 µM. 22,000 compounds, 4.9% hits. intracellular Trypanosoma cruzi in host cells, plate reader; in the data active = activity score above about 55%;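 note: parasites and compound incubated about four days before reading; 0% = median of neutral control wells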
Numbers without * were called inactive; . = no result given.

SMILES	INS-1E ATP HTS	A1 apoptosis 2	T cruzi HTS
C[C@@H]1CCCCO[C@@H](CN(C)C(=O)Nc2ccc(C(F)(F)F)cc2)[C@@H](C)CN([C@H](C)CO)C(=O)c2cc(NC(=O)c3ccccc3)ccc2O1	-9.6	0.1	58.8*
C[C@H]1CCCCO[C@@H](CN(C)C(=O)C2CCCCC2)[C@@H](C)CN([C@@H](C)CO)C(=O)c2cc(NC(=O)Nc3ccc(C(F)(F)F)cc3)ccc2O1	.	1.0	.
COc1ccc(CN2C(C)Cc3cc(OC)c(OC)cc3C2C)cc1 (stereo not given)	.	1.0	.
COC(=O)CCCCCCC(=O)N/N=C/c1cccc(O)c1	-4.1	.	-4.9
C[C@H](CO)N1C[C@H](C)[C@H](CN(C)Cc2ccc(C(F)(F)F)cc2)Oc2ccc(NC(=O)Nc3ccc4c(c3)OCO4)cc2CC1=O	-28.9	-0.6	67.2*
C[C@@H]1CN([C@H](C)CO)C(=O)Cc2cc(NC(=O)Nc3ccc(C(F)(F)F)cc3)ccc2O[C@@H]1CN(C)CC1CCCCC1	-72.9	.	61.5*
COc1ccc(NC(=O)N(C)C[C@@H]2Oc3ncc(-c4ccc(OC)cc4)cc3C(=O)N([C@H](C)CO)C[C@@H]2C)cc1	.	.	28.8
O=C(O)c1cccc(/C=N/NC(=O)c2ccccn2)c1	1.4	-6.6	-11.7
C[C@@H]1CN([C@H](C)CO)C(=O)c2cccc(NC(=O)c3ccncc3)c2O[C@@H]1CN(C)CC1CCCCC1	-10.5	0.4	11.6
C[C@@H]1CN([C@H](C)CO)C(=O)Cc2cc(NC(=O)Nc3cccc4ccccc34)ccc2O[C@@H]1CN(C)Cc1ccccc1	-19.4	1.8	68.2*
C[C@H]1CN([C@@H](C)CO)C(=O)Cc2cc(NS(=O)(=O)c3ccc(F)cc3)ccc2O[C@H]1CN(C)Cc1ccc(C(=O)Nc2ccccc2N)cc1	33.4	.	70.7*
O=C(CCCCCCC(=O)N/N=C\c1ccc(O)c2ccccc12)NO	150.9*	-0.2	14.4
C[C@H]1CN([C@@H](C)CO)C(=O)Cc2cc(NS(=O)(=O)c3ccc(Cl)cc3)ccc2O[C@H]1CN(C)Cc1ccccc1	-4.9	.	75.5*
O=C(O)CCCCCCC(=O)N/N=C/c1ccccc1O	-5.5	1.1	-16.2
CCOC(=O)/C=C/c1ccccc1OC	.	-2.6	.
C[C@H]1CN([C@@H](C)CO)C(=O)c2cccc(NS(C)(=O)=O)c2O[C@@H]1CN(C)CC1CC1	.	-0.8	.
C[C@@H]1CCCCO[C@H](CN(C)Cc2ccc(C(=O)Nc3ccccc3N)cc2)[C@@H](C)CN([C@H](C)CO)C(=O)c2cc(NS(=O)(=O)c3ccc(Cl)cc3)ccc2O1	39.3	.	78.4*
C[C@@H]1CCCCO[C@H](CN(C)CC2CCCCC2)[C@@H](C)CN([C@H](C)CO)C(=O)c2cc(NC(=O)Nc3ccc(F)cc3)ccc2O1	-23.3	0.2	66.8*
COc1ccc(NC(=O)N(C)C[C@@H]2Oc3c(NC(=O)Nc4ccc(C(F)(F)F)cc4)cccc3C(=O)N([C@H](C)CO)C[C@H]2C)cc1	-11.7	-1.3	59.9*
C[C@@H]1CN([C@H](C)CO)C(=O)Cc2cc(NC(=O)Nc3ccc(C(F)(F)F)cc3)ccc2O[C@@H]1CN(C)S(=O)(=O)c1cccs1	1.4	.	65.7*
O=C(N/N=C/c1ccc(O)c(O)c1O)c1ccccn1	21.1	-10.7	51.4
N#Cc1ccc(/C=N/NC(=O)CCCCCC(=O)NO)cc1	.	-0.6	.
C[C@@H]1CCCCO[C@@H](CN(C)Cc2ccc(Cl)c(Cl)c2)[C@@H](C)CN([C@H](C)CO)C(=O)c2cc(NC(=O)C3CCCCC3)ccc2O1	-42.0	.	87.9*
C/C(=N\O)C(=O)NCCCCCNC(=O)OCc1ccccc1	.	0.4	.
C[C@@H]1CCCCO[C@H](CN(C)C(=O)NC2CCCCC2)[C@H](C)CN([C@@H](C)CO)C(=O)c2cc(NC(=O)Nc3ccc(C(F)(F)F)cc3)ccc2O1	.	1.3	.
SMILES	INS-1E ATP HTS	A1 apoptosis 2	T cruzi HTS
C[C@H](CO)N1C[C@H](C)[C@H](CN(C)S(=O)(=O)c2ccccc2)Oc2ccc(NS(=O)(=O)c3ccc(F)cc3)cc2C1=O	-5.4	-1.0	57.7*
C[C@H](CO)N1C[C@H](C)[C@H](CN(C)C(=O)Nc2ccc(F)cc2)OCCCC[C@H](C)Oc2ccc(NC(=O)Nc3ccc(C(F)(F)F)cc3)cc2C1=O	.	1.0	.
O=C(N/N=C/c1ccc(Oc2ccccc2)cc1)c1ccccc1O	4.8	-6.1	6.1
C[C@H]1CN([C@@H](C)CO)C(=O)c2cccc(NC(=O)NC3CCCCC3)c2O[C@@H]1CN(C)Cc1ccc(Oc2ccccc2)cc1	-21.3	.	49.5
COc1cc(Br)cc(/C=N/NC(=O)CCCCCC(=O)Nc2ccccc2O)c1O	-6.8	-0.5	33.6
C[C@H](CO)N1C[C@H](C)[C@H](CN(C)Cc2ccc(C(=O)O)cc2)Oc2ccc(NC(=O)Nc3cccc4ccccc34)cc2CC1=O	4.6	-0.3	1.9
COc1ccc(NC(=O)N(C)C[C@@H]2Oc3ncc(-c4cccc(C(F)(F)F)c4)cc3C(=O)N([C@H](C)CO)C[C@@H]2C)cc1	.	-0.8	59.4*
C[C@@H]1CN([C@@H](C)CO)C(=O)Cc2cc(NC(=O)c3ccncc3)ccc2O[C@@H]1CN(C)Cc1ccc(C(=O)Nc2ccccc2N)cc1	-13.1	1.5	52.7
O=C(CCCCCC(=O)N/N=C/c1ccccc1O)NO	.	0.4	.
O=S(=O)(N[C@@H]1CCCN(Cc2ccc(OCCO)cc2)C1)c1cccc(F)c1	.	0.2	.
C[C@H]1CN([C@@H](C)CO)C(=O)CCCn2nncc2CO[C@@H]1CN(C)Cc1ccc(C(F)(F)F)cc1	.	-0.2	51.9
C[C@@H]1CN([C@H](C)CO)C(=O)c2cc(NC(=O)NC3CCCCC3)ccc2O[C@@H]1CN(C)Cc1ccc2c(c1)OCO2	1.1	0.1	-15.9
Cc1ccc(S(=O)(=O)Nc2ccc3c(c2)C(=O)N([C@@H](C)CO)C[C@@H](C)[C@@H](CN(C)CC2CCCCC2)OCCCC[C@H](C)O3)cc1	.	-0.5	.
Cc1ccc(S(=O)(=O)N(C)C[C@@H]2OCCCC[C@H](C)Oc3ccc(NC(=O)Nc4ccc(C(F)(F)F)cc4)cc3C(=O)N([C@@H](C)CO)C[C@@H]2C)cc1	.	-2.0	.
COc1ccc([Si](C)(C)[C@@H]2[C@@H](CCn3cc(CCO)nn3)O[C@]3(C(=O)N(c4ccccc4)c4ccccc43)[C@H]2C)cc1	.	12.2*	.
C[C@@H]1CN([C@@H](C)CO)C(=O)c2cc(NC(=O)CCC(F)(F)F)ccc2O[C@@H](C)CCCCO[C@H]1CN(C)Cc1ccc(Cl)c(Cl)c1	.	0.5	.
